Laboratory results from ChEMBL document CHEMBL1255259, “Phosphorothioate-modified oligodeoxynucleotides inhibit human cytomegalovirus replication by blocking virus entry” (Antimicrob Agents Chemother, 2008).
The source made the active and inactive calls. The rule behind the calls is not given here.

Assays:
[1] = test system: Human betaherpesvirus 5; experiment: Antimicrobial activity against 0.1 uM compound pretreated Human cytomegalovirus AD169 infected in HELF assessed as reduction in viral titer 37 degC; type: functional, organism-based
Procedure, shortened: (§1)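 HCMV AD169 (10^4 PFU) incubated with ODN at 0.1 μM at 4 or 37°C for various times; samples then diluted to bring ODN below an antivirally active level; residual infectivity titrated by plaque assay on HELF. Means ± SD of three independent experiments.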

[2] = test system: Human betaherpesvirus 5; experiment: Antimicrobial activity against Human cytomegalovirus AD169 infected in 0.1 uM compound pretreated HELF assessed as inhibition of viral replication measured after 6 days post-infection; type: functional, organism-based
Procedure, shortened: (§2)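 HELF pretreated with ODN 1 h before infection with HCMV AD169 (MOI 1); ODN kept in medium after 2 h adsorption at 37°C. At 6 days p.i., cells plus supernatants sonicated and titrated by plaque assay on HELF; plaques counted microscopically, expressed as PFU/ml (log10) or % of control. IC50/IC90 by linear regression; duplicate wells, three independent experiments, means ± SD.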

[3] = test system: Human betaherpesvirus 5; experiment: Antimicrobial activity against 0.1 uM compound pretreated Human cytomegalovirus AD169 infected in HELF assessed as reduction in viral titer at 4 degC; type: functional, organism-based; procedure, shortened: as §1
[4] = test system: Human betaherpesvirus 5; experiment: Antimicrobial activity against Human cytomegalovirus AD169 infected in compound pretreated HELF assessed as inhibition of viral replication measured after 6 days post-infection; type: functional, organism-based; details: Human betaherpesvirus 5, AD169, HELF; procedure, shortened: as §2
[5] = Cytotoxicity against HELF assessed as cell viability by MTT assay after 6 days at <=10 uM; type: cell-based; details: human, 144 h
Procedure, shortened: (§3)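 HELF exposed to rising ODN concentrations (up to 10 μM) for 6 days; viable cells measured by MTT. CC50 taken as concentration that cuts viability to 50%.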

[6] = test system: Human alphaherpesvirus 1; experiment: Antimicrobial activity against Human herpesvirus 1 infected in compound pretreated HELF assessed as inhibition of viral replication at 1 uM; type: functional, organism-based
Procedure, shortened: (§4)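 HELF pretreated with ODN (0.1 or 1 μM) 1 h before infection with a clinical HSV-1 isolate at MOI 0.1; ODN kept in medium after 2 h adsorption. Harvest at 48 h p.i., sonication, plaque titration on Vero cells. Means ± SD of three independent experiments.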

[7] = test system: Human alphaherpesvirus 1; experiment: Antimicrobial activity against Human herpesvirus 1 infected in compound pretreated HELF assessed as inhibition of viral replication at 0.1 uM; type: functional, organism-based; procedure, shortened: as §4
[8] = test system: Human betaherpesvirus 5; experiment: Antimicrobial activity against Human cytomegalovirus AD169 infected in 1 uM compound pretreated HELF assessed as inhibition of viral replication measured after 6 days post-infection; type: functional, organism-based; procedure, shortened: as §2
[9] = test system: Human betaherpesvirus 5; experiment: Antimicrobial activity against Human cytomegalovirus AD169 infected in HELF assessed as inhibition of viral replication at 1 uM measured after 6 days post-infection; type: functional, organism-based
[10] = Cytotoxicity against HELF assessed as cell viability after 6 days by MTT assay; type: cell-based; details: human, HELF cells; procedure, shortened: as §3
[11] = test system: Human betaherpesvirus 5; experiment: Antimicrobial activity against Human cytomegalovirus AD169 infected in HELF assessed as inhibition of viral replication at 0.1 uM measured after 6 days post-infection; type: functional, organism-based

| SMILES | inhibition [1] | inhibition [2] | inhibition [3] | IC50 [4] [nM] | IC90 [4] [nM] | Activity [5] | inhibition [6] | inhibition [7] | inhibition [8] | inhibition [9] | CC50 at 144 h [10] [µM] | inhibition [11] |
| --- | --- | --- | --- | --- | --- | --- | --- | --- | --- | --- | --- | --- |
| Cc1cn([C@H]2C[C@H](OP(O)(O)=S)[C@@H](COP(O)(=S)O[C@H]3C[C@H](n4cc(C)c(=O)[nH]c4=O)O[C@@H]3COP(O)(=S)O[C@H]3[C@@H](O)[C@H](n4cnc5c(=O)[nH]c(N)nc54)O[C@@H]3COP(O)(=S)O[C@H]3[C@@H](O)[C@H](n4ccc(N)nc4=O)O[C@@H]3COP(O)(=S)O[C@H]3[C@@H](O)[C@H](n4cnc5c(N)ncnc54)O[C@@H]3COP(O)(=S)O[C@H]3[C@@H](O)[C@H](n4cnc5c(=O)[nH]c(N)nc54)O[C@@H]3COP(O)(=S)O[C@H]3C[C@H](n4cc(C)c(=O)[nH]c4=O)O[C@@H]3COP(O)(=S)O[C@H]3[C@@H](O)[C@H](n4ccc(N)nc4=O)O[C@@H]3COP(O)(=S)O[C@H]3[C@@H](O)[C@H](n4ccc(N)nc4=O)O[C@@H]3COP(O)(=S)O[C@H]3C[C@H](n4cc(C)c(=O)[nH]c4=O)O[C@@H]3COP(O)(=S)O[C@H]3C[C@H](n4cc(C)c(=O)[nH]c4=O)O[C@@H]3COP(O)(=S)O[C@H]3[C@@H](O)[C@H](n4cnc5c(=O)[nH]c(N)nc54)O[C@@H]3COP(O)(=S)O[C@H]3[C@@H](O)[C@H](n4ccc(N)nc4=O)O[C@@H]3COP(O)(=S)O[C@H]3[C@@H](O)[C@H](n4cnc5c(N)ncnc54)O[C@@H]3COP(O)(=S)O[C@H]3[C@@H](O)[C@H](n4cnc5c(=O)[nH]c(N)nc54)O[C@@H]3COP(O)(=S)O[C@H]3C[C@H](n4cc(C)c(=O)[nH]c4=O)O[C@@H]3COP(O)(=S)O[C@H]3[C@@H](O)[C@H](n4cnc5c(N)ncnc54)O[C@@H]3COP(O)(=S)O[C@H]3[C@@H](O)[C@H](n4ccc(N)nc4=O)O[C@@H]3COP(O)(=S)O[C@H]3[C@@H](O)[C@H](n4ccc(N)nc4=O)O[C@@H]3COP(O)(=S)O[C@H]3C[C@H](n4cc(C)c(=O)[nH]c4=O)O[C@@H]3CO)O2)c(=O)[nH]c1=O (stereo partly specified) | inactive | Active | inactive | 40 | 900 | Non-toxic | inactive | inactive | Active | inactive | > 10 | inactive |
| Cc1cn([C@H]2C[C@H](OP(O)(=S)OC[C@H]3O[C@@H](n4ccc(N)nc4=O)[C@H](O)[C@@H]3OP(O)(=S)OC[C@H]3O[C@@H](n4cnc5c(=O)[nH]c(N)nc54)[C@H](O)[C@@H]3OP(O)(=S)OC[C@H]3O[C@@H](n4cc(C)c(=O)[nH]c4=O)C[C@@H]3OP(O)(=S)OC[C@H]3O[C@@H](n4ccc(N)nc4=O)[C@H](O)[C@@H]3OP(O)(=S)OC[C@H]3O[C@@H](n4cnc5c(=O)[nH]c(N)nc54)[C@H](O)[C@@H]3OP(O)(=S)OC[C@H]3O[C@@H](n4cc(C)c(=O)[nH]c4=O)C[C@@H]3OP(O)(=S)OC[C@H]3O[C@@H](n4cc(C)c(=O)[nH]c4=O)C[C@@H]3OP(O)(=S)OC[C@H]3O[C@@H](n4cc(C)c(=O)[nH]c4=O)C[C@@H]3OP(O)(=S)OC[C@H]3O[C@@H](n4cc(C)c(=O)[nH]c4=O)C[C@@H]3OP(O)(=S)OC[C@H]3O[C@@H](n4cnc5c(=O)[nH]c(N)nc54)[C@H](O)[C@@H]3OP(O)(=S)OC[C@H]3O[C@@H](n4cc(C)c(=O)[nH]c4=O)C[C@@H]3OP(O)(=S)OC[C@H]3O[C@@H](n4ccc(N)nc4=O)[C@H](O)[C@@H]3OP(O)(=S)OC[C@H]3O[C@@H](n4cnc5c(=O)[nH]c(N)nc54)[C@H](O)[C@@H]3OP(O)(=S)OC[C@H]3O[C@@H](n4cc(C)c(=O)[nH]c4=O)C[C@@H]3OP(O)(=S)OC[C@H]3O[C@@H](n4cc(C)c(=O)[nH]c4=O)C[C@@H]3OP(O)(=S)OC[C@H]3O[C@@H](n4cc(C)c(=O)[nH]c4=O)C[C@@H]3OP(O)(=S)OC[C@H]3O[C@@H](n4cc(C)c(=O)[nH]c4=O)C[C@@H]3OP(O)(=S)OC[C@H]3O[C@@H](n4cc(C)c(=O)[nH]c4=O)C[C@@H]3OP(O)(=S)OC[C@H]3O[C@@H](n4cc(C)c(=O)[nH]c4=O)C[C@@H]3OP(O)(=S)OC[C@H]3O[C@@H](n4cc(C)c(=O)[nH]c4=O)C[C@@H]3OP(O)(=S)OC[C@H]3O[C@@H](n4ccc(N)nc4=O)[C@H](O)[C@@H]3OP(O)(=S)OC[C@H]3O[C@@H](n4cnc5c(=O)[nH]c(N)nc54)[C@H](O)[C@@H]3OP(O)(=S)OC[C@H]3O[C@@H](n4cnc5c(N)ncnc54)[C@H](O)[C@@H]3OP(O)(O)=S)[C@@H](CO)O2)c(=O)[nH]c1=O (stereo partly specified) | inactive | Active | inactive | 20 | 100 | Non-toxic | inactive | inactive | Active | inactive | > 10 | inactive |
| Cc1cn([C@H]2C[C@H](OP(O)(O)=S)[C@@H](COP(O)(=S)O[C@H]3C[C@H](n4cc(C)c(=O)[nH]c4=O)O[C@@H]3COP(O)(=S)O[C@H]3[C@@H](O)[C@H](n4cnc5c(=O)[nH]c(N)nc54)O[C@@H]3COP(O)(=S)O[C@H]3[C@@H](O)[C@H](n4ccc(N)nc4=O)O[C@@H]3COP(O)(=S)O[C@H]3C[C@H](n4cc(C)c(=O)[nH]c4=O)O[C@@H]3COP(O)(=S)O[C@H]3[C@@H](O)[C@H](n4cnc5c(=O)[nH]c(N)nc54)O[C@@H]3COP(O)(=S)O[C@H]3C[C@H](n4cc(C)c(=O)[nH]c4=O)O[C@@H]3COP(O)(=S)O[C@H]3C[C@H](n4cc(C)c(=O)[nH]c4=O)O[C@@H]3COP(O)(=S)O[C@H]3C[C@H](n4cc(C)c(=O)[nH]c4=O)O[C@@H]3COP(O)(=S)O[C@H]3C[C@H](n4cc(C)c(=O)[nH]c4=O)O[C@@H]3COP(O)(=S)O[C@H]3[C@@H](O)[C@H](n4cnc5c(=O)[nH]c(N)nc54)O[C@@H]3COP(O)(=S)O[C@H]3[C@@H](O)[C@H](n4ccc(N)nc4=O)O[C@@H]3COP(O)(=S)O[C@H]3C[C@H](n4cc(C)c(=O)[nH]c4=O)O[C@@H]3COP(O)(=S)O[C@H]3[C@@H](O)[C@H](n4cnc5c(=O)[nH]c(N)nc54)O[C@@H]3COP(O)(=S)O[C@H]3[C@@H](O)[C@H](n4ccc(N)nc4=O)O[C@@H]3COP(O)(=S)O[C@H]3C[C@H](n4cc(C)c(=O)[nH]c4=O)O[C@@H]3COP(O)(=S)O[C@H]3C[C@H](n4cc(C)c(=O)[nH]c4=O)O[C@@H]3COP(O)(=S)O[C@H]3C[C@H](n4cc(C)c(=O)[nH]c4=O)O[C@@H]3COP(O)(=S)O[C@H]3[C@@H](O)[C@H](n4cnc5c(=O)[nH]c(N)nc54)O[C@@H]3COP(O)(=S)O[C@H]3[C@@H](O)[C@H](n4ccc(N)nc4=O)O[C@@H]3COP(O)(=S)O[C@H]3C[C@H](n4cc(C)c(=O)[nH]c4=O)O[C@@H]3COP(O)(=S)O[C@H]3[C@@H](O)[C@H](n4cnc5c(=O)[nH]c(N)nc54)O[C@@H]3COP(O)(=S)O[C@H]3[C@@H](O)[C@H](n4ccc(N)nc4=O)O[C@@H]3COP(O)(=S)O[C@H]3C[C@H](n4cc(C)c(=O)[nH]c4=O)O[C@@H]3CO)O2)c(=O)[nH]c1=O (stereo partly specified) | inactive | Active | inactive | 50 | 800 | Non-toxic | inactive | inactive | Active | inactive | > 10 | inactive |
